Reference: ChEMBL document CHEMBL5247578, “Effective synthesis of benzimidazoles-imidazo[1,2-a]pyrazine conjugates: A comparative study of mono-and bis-benzimidazoles for antitumor activity” (Eur J Med Chem, 2019)

Assays:
Albumin = Albumin (Bos taurus, UniProt P02769); test: Binding affinity to bovine serum albumin assessed as quenching constant by fluorescence spectroscopic method; conditions: cattle
HEK293 = test: Cytotoxicity against human HEK293 cells assessed as reduction in cell viability at 0.000001 M incubated for 48 hrs by MTT colorimetric assay relative to control; type: toxicity, cell-based; conditions: hek293, 48 h, 1 µM
MCF7 [1] = test: Antiproliferative activity against human MCF7 cells assessed as cell growth at 0.00000001 M incubated for 48 hrs by SRB assay relative to control; type: functional; conditions: dose 10 nM, read-out: Activity
UO-31 = test: Antiproliferative activity against human UO-31 cells assessed as cell growth at 0.00000001 M incubated for 48 hrs by SRB assay relative to control; type: functional; conditions: dose 10 nM, read-out: Activity
OVCAR-5 = test: Antiproliferative activity against human OVCAR-5 cells assessed as cell growth at 0.00000001 M incubated for 48 hrs by SRB assay relative to control; type: functional; conditions: dose 10 nM, read-out: Activity
SNB-75 = test: Antiproliferative activity against human SNB-75 cells assessed as cell growth at 0.00000001 M incubated for 48 hrs by SRB assay relative to control; type: functional; conditions: dose 10 nM, read-out: Activity
NCI-H522 = test: Antiproliferative activity against human NCI-H522 cells assessed as cell growth inhibition by measuring lethal concentration incubated for 48 hrs by sulforhodamine B assay; type: functional; conditions: read-out: LC50 (the source's name)
NCI-H322M = test: Antiproliferative activity against human NCI-H322M cells assessed as cell growth inhibition by measuring lethal concentration incubated for 48 hrs by sulforhodamine B assay; type: functional; conditions: read-out: LC50 (the source's name)
KM12 [2] = test: Growth inhibition against human KM12 cells assessed as total growth inhibitory concentration incubated for 48 hrs by sulforhodamine B assay; type: functional
HCC 2998 = test: Growth inhibition against human HCC 2998 cells assessed as total growth inhibitory concentration incubated for 48 hrs by sulforhodamine B assay; type: functional
NCI-H23 = test: Growth inhibition against human NCI-H23 cells assessed as total growth inhibitory concentration incubated for 48 hrs by sulforhodamine B assay; type: functional
MDA-MB-468 = test: Growth inhibition against human MDA-MB-468 cells incubated for 48 hrs by sulforhodamine B assay; type: functional
786-0 = test: Growth inhibition against human 786-0 cells incubated for 48 hrs by sulforhodamine B assay; type: functional
SK-MEL-5 = test: Growth inhibition against human SK-MEL-5 cells incubated for 48 hrs by sulforhodamine B assay; type: functional
SNB-19 = test: Growth inhibition against human SNB-19 cells incubated for 48 hrs by sulforhodamine B assay; type: functional
SF-539 = test: Growth inhibition against human SF-539 cells incubated for 48 hrs by sulforhodamine B assay; type: functional
HCT-116 = test: Growth inhibition against human HCT-116 cells incubated for 48 hrs by sulforhodamine B assay; type: functional
A549 = test: Growth inhibition against human A549 cells incubated for 48 hrs by sulforhodamine B assay; type: functional
EKVX = test: Antiproliferative activity against human EKVX cells assessed as cell growth at 0.0000001 M incubated for 48 hrs by SRB assay relative to control; type: functional; conditions: dose 100 nM, read-out: Activity
Method in brief: (§1)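 NCI-60 five-dose screen (10^-4 to 10^-8 M). Cells grown in RPMI 1640 with 5% FBS and 2 mM L-glutamine, plated at 5,000-40,000 cells/well and preincubated 24 h. Drug given from DMSO stock, then 48 h at 37 °C, 5% CO2. For adherent lines, cells fixed with cold TCA, SRB-stained and read at 515 nm. Percent growth taken against time-zero and untreated control.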

COLO 205 = test: Antiproliferative activity against human COLO 205 cells assessed as cell growth at 0.0000001 M incubated for 48 hrs by SRB assay relative to control; type: functional; conditions: dose 100 nM, read-out: Activity
Method in brief: (§2)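 NCI-60 five-dose screen over 10^-4–10^-8 M (10-fold dilutions). Cells grown in RPMI 1640 with 5% FBS and 2 mM L-glutamine, seeded at 5,000–40,000 cells/well and preincubated 24 h. Drug from DMSO stock, 48 h at 37 °C, 5% CO2. Adherent cells TCA-fixed and stained with 0.4% SRB; A515 read. Percent growth = (Ti−Tz)/(C−Tz)×100, or (Ti−Tz)/Tz×100 when Ti<Tz.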

HCT-15 = test: Antiproliferative activity against human HCT-15 cells assessed as cell growth at 0.0000001 M incubated for 48 hrs by SRB assay relative to control; type: functional; conditions: dose 100 nM, read-out: Activity; method in brief: as §1
KM12 [3] = test: Antiproliferative activity against human KM12 cells assessed as cell growth at 0.0000001 M incubated for 48 hrs by SRB assay relative to control; type: functional; conditions: dose 100 nM, read-out: Activity
Malme-3M [4] = test: Antiproliferative activity against human Malme-3M cells assessed as cell growth at 0.0000001 M incubated for 48 hrs by SRB assay relative to control; type: functional; conditions: dose 100 nM, read-out: Activity
NCI-H226 = test: Antiproliferative activity against human NCI-H226 cells assessed as cell growth at 0.000001 M incubated for 48 hrs by SRB assay relative to control; type: functional; conditions: read-out: Activity
KM12 [5] = test: Antiproliferative activity against human KM12 cells assessed as cell growth at 0.000001 M incubated for 48 hrs by SRB assay relative to control; type: functional; conditions: read-out: Activity
SF-295 = test: Antiproliferative activity against human SF-295 cells assessed as cell growth at 0.000001 M incubated for 48 hrs by SRB assay relative to control; type: functional; conditions: read-out: Activity
Malme-3M [6] = test: Antiproliferative activity against human Malme-3M cells assessed as cell growth at 0.000001 M incubated for 48 hrs by SRB assay relative to control; type: functional; conditions: read-out: Activity
OVCAR-3 = test: Antiproliferative activity against human OVCAR-3 cells assessed as cell growth at 0.000001 M incubated for 48 hrs by SRB assay relative to control; type: functional; conditions: read-out: Activity
HOP-92 = test: Antiproliferative activity against human HOP-92 cells assessed as cell growth at 0.00001 M incubated for 48 hrs by SRB assay relative to control; type: functional; conditions: read-out: Activity; method in brief: as §1
SK-MEL-2 = test: Antiproliferative activity against human SK-MEL-2 cells assessed as cell growth at 0.00001 M incubated for 48 hrs by SRB assay relative to control; type: functional; conditions: read-out: Activity
OVCAR-8 [7] = test: Antiproliferative activity against human OVCAR-8 cells assessed as cell growth at 0.00001 M incubated for 48 hrs by SRB assay relative to control; type: functional; conditions: read-out: Activity
DU-145 = test: Antiproliferative activity against human DU-145 cells assessed as cell growth at 0.00001 M incubated for 48 hrs by SRB assay relative to control; type: functional; conditions: read-out: Activity; method in brief: as §1
BT-549 = test: Antiproliferative activity against human BT-549 cells assessed as cell growth at 0.00001 M incubated for 48 hrs by SRB assay relative to control; type: functional; conditions: read-out: Activity; method in brief: as §2
OVCAR-8 [8] = test: Antiproliferative activity against human OVCAR-8 cells assessed as cell growth at 0.0001 M incubated for 48 hrs by SRB assay relative to control; type: functional; conditions: read-out: Activity
SK-OV-3 = test: Antiproliferative activity against human SK-OV-3 cells assessed as cell growth at 0.0001 M incubated for 48 hrs by SRB assay relative to control; type: functional; conditions: read-out: Activity
MCF7 [9] = test: Antiproliferative activity against human MCF7 cells assessed as cell growth at 0.0001 M incubated for 48 hrs by SRB assay relative to control; type: functional; conditions: read-out: Activity

Chain of Albumin (P02769 whole entry): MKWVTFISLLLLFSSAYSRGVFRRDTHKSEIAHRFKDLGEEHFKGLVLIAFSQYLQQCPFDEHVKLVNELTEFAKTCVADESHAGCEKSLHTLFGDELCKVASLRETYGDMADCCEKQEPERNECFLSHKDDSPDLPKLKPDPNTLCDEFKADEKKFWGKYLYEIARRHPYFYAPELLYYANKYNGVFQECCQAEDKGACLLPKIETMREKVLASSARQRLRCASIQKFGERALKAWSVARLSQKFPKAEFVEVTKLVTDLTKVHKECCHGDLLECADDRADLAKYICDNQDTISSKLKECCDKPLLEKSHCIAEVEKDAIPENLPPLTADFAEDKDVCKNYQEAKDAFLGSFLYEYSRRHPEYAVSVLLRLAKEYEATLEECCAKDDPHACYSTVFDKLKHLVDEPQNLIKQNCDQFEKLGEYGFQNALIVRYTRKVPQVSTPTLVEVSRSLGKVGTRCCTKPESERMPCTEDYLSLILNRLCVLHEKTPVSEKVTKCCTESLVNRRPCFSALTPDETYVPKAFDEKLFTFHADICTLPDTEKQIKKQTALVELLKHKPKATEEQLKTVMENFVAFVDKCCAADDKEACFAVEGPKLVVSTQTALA

| SMILES | Kq (Albumin) | Activity (HEK293) | growth at 0.01 µM (MCF7 [1]) | growth at 0.01 µM (UO-31) | growth at 0.01 µM (OVCAR-5) | growth at 0.01 µM (SNB-75) | CC50 (NCI-H522) | CC50 (NCI-H322M) | TGI (KM12 [2]) | TGI (HCC 2998) | TGI (NCI-H23) | GI50 (MDA-MB-468) | GI50 (786-0) | GI50 (SK-MEL-5) | GI50 (SNB-19) | GI50 (SF-539) | GI50 (HCT-116) | GI50 (A549) | growth at 0.1 µM (EKVX) | growth at 0.1 µM (COLO 205) | other results |
| --- | --- | --- | --- | --- | --- | --- | --- | --- | --- | --- | --- | --- | --- | --- | --- | --- | --- | --- | --- | --- | --- |
| COc1ccc(-c2cn3ccnc3c(-c3ccc4ncn(C5CCCCC5)c4c3)n2)cc1 | 1.16 10^13/M/sec | 15.07% | 88% | 91% | 86% | 78% | > 100000 nM | > 100000 nM | > 100000 nM | > 100000 nM | > 100000 nM | 863 nM | 527 nM | 698 nM | 836 nM | 569 nM | 399 nM | 1830 nM | 89% | 102% | growth at 0.1 µM (HCT-15): 99%; growth at 0.1 µM (KM12 [3]): 99%; growth at 0.1 µM (Malme-3M [4]): 95%; growth at 1 µM (NCI-H226): 73%; growth at 1 µM (KM12 [5]): 57%; growth at 1 µM (SF-295): 18%; growth at 1 µM (Malme-3M [6]): 53%; growth at 1 µM (OVCAR-3): 19%; growth at 10 µM (HOP-92): 2%; growth at 10 µM (SK-MEL-2): 21%; growth at 10 µM (OVCAR-8 [7]): 8%; growth at 10 µM (DU-145): 14%; growth at 10 µM (BT-549): -18%; growth at 100 µM (OVCAR-8 [8]): 8%; growth at 100 µM (SK-OV-3): -2%; growth at 100 µM (MCF7 [9]): 24% |
| c1ccc(Cn2cnc3ccc(-c4nc(-c5ccc6c(c5)ncn6C5CCCCC5)cn5ccnc45)cc32)cc1 | 1.14 10^13/M/sec | 14.11% | 86% | 91% | 89% | 81% | > 100000 nM | > 100000 nM | 4930 nM | 3410 nM | 4490 nM | 1920 nM | 799 nM | 1500 nM | 4540 nM | 1060 nM | 1070 nM | 2330 nM | 91% | 99% | growth at 0.1 µM (HCT-15): 96%; growth at 0.1 µM (KM12 [3]): 98%; growth at 0.1 µM (Malme-3M [4]): 92%; growth at 1 µM (NCI-H226): 95%; growth at 1 µM (KM12 [5]): 93%; growth at 1 µM (SF-295): 74%; growth at 1 µM (Malme-3M [6]): 91%; growth at 1 µM (OVCAR-3): 94%; growth at 10 µM (HOP-92): -90%; growth at 10 µM (SK-MEL-2): -41%; growth at 10 µM (OVCAR-8 [7]): -23%; growth at 10 µM (DU-145): 4%; growth at 10 µM (BT-549): -82%; growth at 100 µM (OVCAR-8 [8]): -2%; growth at 100 µM (SK-OV-3): 6%; growth at 100 µM (MCF7 [9]): 8% |
